The subject of one test is NHDF. Description: Cytotoxicity against NHDF after 72 hrs by MTT assay. Format: cell-based. The conditions noted are these: Homo sapiens. The procedure, abridged:
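NHDF grown in DMEM with 5% FBS at 37°C, 5% CO2. Seeded at 1500-5000 cells/well, 24 h, then compound added in DMSO-containing medium (final DMSO 0.1%) for 72 h. MTT (5 mg/mL in medium) added for 4 h at 37°C, formazan dissolved in DMSO, absorbance read at 570 nm.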

The subject of test [1] is MCF7. The experiment in a line: Cytotoxicity against human MCF7 cells assessed as inhibition of cell proliferation at 20 uM after 72 hrs by MTT assay relative to control. It counts as functional. As to conditions: MCF7, 72 h. The procedure, abridged: (§1)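 Single-concentration screen at 20 μM with 72 h exposure in DMEM with 10% FBS, final DMSO 0.1%. Read-out was MTT (5 mg/mL, 4 h, 37°C), DMSO solubilisation and absorbance at 570 nm, expressed as percent inhibition. Lines reaching a threshold percentage went on to IC50 determination.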
For orientation: Formazan colour is commonly taken as a measure of viable cells.

Test [2] deals with HT-1080. The experiment in a line: Cytotoxicity against human HT1080 cells assessed as inhibition of cell proliferation at 20 uM after 72 hrs by MTT assay relative to control. Format: functional. As to conditions: HT-1080, 72 h. A digest of the protocol: as §1
Test [3] is described as follows: Cytotoxicity against human EJ28 cells assessed as inhibition of cell proliferation at 20 uM after 72 hrs by MTT assay relative to control. It counts as functional. As to conditions: EJ-28, 72 h. The procedure, abridged: as §1
Test [4] has as its system SW-620. The experiment in a line: Cytotoxicity against human SW620 cells after 72 hrs by MTT assay. The conditions noted are these: SW-620, 72 h. Format: functional, cell-based. A digest of the protocol: (§2)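 Tumour lines kept in DMEM with 10% FBS and 1% penicillin/streptomycin at 37°C, 5% CO2. Seeded at 1500-5000 cells/well by doubling time and size, 24 h, then compound in DMSO-containing medium (final DMSO 0.1%) for 72 h. MTT (5 mg/mL) 4 h at 37°C, DMSO solubilisation, absorbance at 570 nm.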

A short description of test [5]: Cytotoxicity against human EJ28 cells after 72 hrs by MTT assay. It counts as functional, cell-based. The conditions noted are these: EJ-28, 72 h. The procedure, abridged:
as §2

Test [6] deals with HT-1080. Description: Cytotoxicity against human HT1080 cells after 72 hrs by MTT assay. The conditions noted are these: HT-1080, 72 h. It counts as functional, cell-based. A digest of the protocol:
as §2

Test [7] has as its system MCF7. Description: Cytotoxicity against human MCF7 cells after 72 hrs by MTT assay. It counts as functional, cell-based. The conditions noted are these: MCF7, 72 h. A digest of the protocol:
as §2

Test [8] relates to A549. The experiment in a line: Cytotoxicity against human A549 cells after 72 hrs by MTT assay. It counts as functional, cell-based. The conditions noted are these: A549, 72 h. The procedure, abridged: as §2
Test [9] deals with SW-620. Description: Cytotoxicity against human SW620 cells assessed as inhibition of cell proliferation at 20 uM after 72 hrs by MTT assay relative to control. As to conditions: SW-620, 72 h. Format: functional. The procedure, abridged: as §1
The test system of test [10] is A549. The experiment in a line: Cytotoxicity against human A549 cells assessed as inhibition of cell proliferation at 20 uM after 72 hrs by MTT assay relative to control. It counts as functional. The conditions noted are these: A549, 72 h. A digest of the protocol: as §1

SMILES strings stand for the structures.

The source of these data is ChEMBL document CHEMBL4270616, “Asymmetrical meta-methoxylated diarylpentanoids: Rational design, synthesis and anti-cancer evaluation in-vitro” (Eur J Med Chem, 2018).

The IC50 is the concentration that inhibits the measured activity by half. A higher IC50 goes with a need for much substance. In general, inhibition refers to the share of the control response that was lost under treatment. On to `COc1ccccc1/C=C1\CCC/C(=C\c2cccc(OC)c2OC)C1=O`, for which the 50% inhibitory concentration (IC50) was 31.3 µM with NHDF; over 20 µM in the test with SW-620 [4]; 16.6 µM in test [5]; 14.1 µM with HT-1080 [6]; 12 µM in the test with MCF7 [7]; over 20 µM in the test with A549 [8]. Besides, the inhibition at 20 µM (in the test with MCF7 [1]; in the test with HT-1080 [2]; in test [3]; with SW-620 [9]; in the test with A549 [10]) was over 50% each time.

As to `COc1ccc(/C=C2\CCC/C(=C\c3cccc(Cl)c3Cl)C2=O)cc1OC`, the IC50 was 18.5 µM in the test with NHDF; 10.8 µM with SW-620 [4]; 10.4 µM in test [5]; 8.8 µM in the test on HT-1080 [6]; 14.3 µM with MCF7 [7]; over 20 µM in the test with A549 [8]. For the same compound, the inhibition at 20 µM (in the test on MCF7 [1]; with HT-1080 [2]; in test [3]; in the test on SW-620 [9]; in the test on A549 [10]) was over 50% each time.

Consider `COc1cccc(/C=C2\CCC/C(=C\c3ccc(OC)c(OC)c3)C2=O)c1`, for which the concentration for half-maximal inhibition (IC50) in the test on NHDF came to 11.6 µM; in the test on SW-620 [4] it was 3.7 µM; in [5] it was 4.2 µM; in the test on HT-1080 [6] it was 4.6 µM; in the test with MCF7 [7], 4.6 µM; with A549 [8] it was 6.7 µM. Further, the inhibition at 20 µM (in the test on MCF7 [1]; in the test on HT-1080 [2]; in test [3]; with SW-620 [9]; with A549 [10]) was over 50% each time.

In the case of `COc1ccc(/C=C2\CCC/C(=C\c3cccc(Cl)c3)C2=O)cc1OC`, the half-inhibitory concentration (IC50) with NHDF came to 11.9 µM; in the test on SW-620 [4], 5.1 µM; in [5] it was 5.4 µM; in the test on HT-1080 [6], 4.9 µM; in the test on MCF7 [7], 6 µM; in the test with A549 [8], 11 µM. Moreover, the inhibition at 20 µM (in the test with MCF7 [1]; in the test with HT-1080 [2]; in [3]; in the test on SW-620 [9]; in the test on A549 [10]) was over 50% in each case.

As for `COc1cccc(/C=C2\CCC/C(=C\c3cc(OC)c(OC)c(OC)c3)C2=O)c1OC`, the IC50 with NHDF was determined as 7.9 µM; with SW-620 [4], 2.5 µM; in test [5], 2.4 µM; in the test with HT-1080 [6], 2.3 µM; with MCF7 [7] it was 1.4 µM; with A549 [8] it was 5.9 µM. Besides, the inhibition at 20 µM (in the test on MCF7 [1]; with HT-1080 [2]; in [3]; in the test on SW-620 [9]; with A549 [10]) was over 50% throughout.

As for `COc1ccccc1/C=C1\CCC/C(=C\c2ccc(OC)c(OC)c2)C1=O`, the 50% inhibitory concentration (IC50) with NHDF is 18.1 µM; in the test with SW-620 [4], 7.8 µM; in test [5], 8.1 µM; with HT-1080 [6], 8.1 µM; in the test with MCF7 [7] it was 8 µM; with A549 [8] it was over 20 µM. In addition, the inhibition at 20 µM (with MCF7 [1]; in the test on HT-1080 [2]; in test [3]; in the test on SW-620 [9]; with A549 [10]) was over 50% in each case.

As for `COc1cccc(/C=C2\CCC/C(=C\c3cccc(Cl)c3)C2=O)c1OC`, the IC50 is 21.4 µM in the test with NHDF; 9.1 µM in the test on SW-620 [4]; 11.3 µM in test [5]; 10.3 µM in the test with HT-1080 [6]; 12 µM in the test on MCF7 [7]; over 20 µM in the test with A549 [8]. Further, the inhibition at 20 µM (in the test with MCF7 [1]; with HT-1080 [2]; in test [3]; with SW-620 [9]; in the test with A549 [10]) was over 50% in each case.

As to `COc1cccc(/C=C2\CCC/C(=C\c3cccc(Cl)c3Cl)C2=O)c1OC`, the IC50 in the test with NHDF was over 50 µM; in the test on SW-620 [4] it was 16.3 µM; in test [5] it was 18.1 µM; in the test on HT-1080 [6], 19.3 µM; in the test on MCF7 [7], over 20 µM; in the test with A549 [8], over 20 µM. In addition, the inhibition at 20 µM (in the test on MCF7 [1]; in the test with HT-1080 [2]; in test [3]; in the test on SW-620 [9]; in the test with A549 [10]) was over 50% throughout.

For `COc1cccc(/C=C2\CCC/C(=C\c3ccc(Br)cc3)C2=O)c1OC`, the IC50 in the test on NHDF is 21.4 µM; in the test on SW-620 [4], 11.1 µM; in test [5], 15.2 µM; in the test with HT-1080 [6] it was 13.7 µM; with MCF7 [7] it was 13.8 µM; in the test with A549 [8] it was over 20 µM. For the same compound, the inhibition at 20 µM (with MCF7 [1]; in the test on HT-1080 [2]; in [3]; with SW-620 [9]; with A549 [10]) was over 50% each time.

For the compound `COc1cc(/C=C2\CCC/C(=C\c3ccc(OC)c(OC)c3)C2=O)cc(OC)c1`, the IC50 in the test with NHDF was 6.5 µM; in the test on SW-620 [4], 2.5 µM; in test [5] it was 3 µM; in the test on HT-1080 [6], 2.6 µM; with MCF7 [7] it was 3.9 µM; in the test on A549 [8], 5.1 µM. For the same compound, the inhibition at 20 µM (in the test with MCF7 [1]; with HT-1080 [2]; in test [3]; in the test on SW-620 [9]; in the test with A549 [10]) was over 50% each time.

Consider `COc1ccc(/C=C2\CCC/C(=C\c3cccc(Br)c3)C2=O)cc1OC`, for which the IC50 was 12.4 µM in the test with NHDF; 4.2 µM in the test on SW-620 [4]; 4.9 µM in [5]; 5.2 µM in the test with HT-1080 [6]; 5.3 µM with MCF7 [7]; 12.8 µM in the test on A549 [8]. In addition, the inhibition at 20 µM (in the test with MCF7 [1]; in the test on HT-1080 [2]; in test [3]; in the test with SW-620 [9]; with A549 [10]) was over 50% each time.

Consider `COc1ccc(/C=C2\CCC/C(=C\c3cc(Cl)cc(Cl)c3)C2=O)cc1OC`, for which the IC50 was 8.3 µM with NHDF; 2.5 µM in the test on SW-620 [4]; 4.2 µM in test [5]; 3 µM in the test with HT-1080 [6]; 3.8 µM in the test on MCF7 [7]; 5.5 µM in the test with A549 [8]. Further, the inhibition at 20 µM (in the test on MCF7 [1]; with HT-1080 [2]; in test [3]; in the test with SW-620 [9]; with A549 [10]) was over 50% in each case.

As to `COc1ccc(/C=C2\CCC/C(=C\c3ccc(O)c(O)c3)C2=O)cc1OC`, the concentration for half-maximal inhibition (IC50) in the test on NHDF is 25.2 µM; in the test with SW-620 [4], 10.5 µM; in test [5], 12.1 µM; in the test on HT-1080 [6] it was 4.2 µM; with MCF7 [7], 14.4 µM; in the test with A549 [8], over 20 µM. The inhibition at 20 µM (in the test on MCF7 [1]; with HT-1080 [2]; in [3]; in the test on SW-620 [9]; with A549 [10]) was over 50% in each case.

For the compound `COc1ccc(/C=C2\CCC/C(=C\c3ccc(Cl)c(Cl)c3)C2=O)cc1OC`, the IC50 with NHDF turned out to be 10.1 µM; in the test with SW-620 [4], 4 µM; in [5] it was 3.4 µM; in the test on HT-1080 [6], 3.1 µM; in the test on MCF7 [7], 4.4 µM; in the test on A549 [8] it was 6.9 µM. Besides, the inhibition at 20 µM (in the test on MCF7 [1]; in the test on HT-1080 [2]; in [3]; in the test with SW-620 [9]; in the test with A549 [10]) was over 50% throughout.
